# The list is not random: actives were taken first. Their share in the collection is about 2.5%.
# PAX8 reporter: inhibitors of PAX8 transcriptional activity in RMG-I cells; RMG-I TPO-luciferase reporter, SteadyGlo, 24 h; inhibition, % at 12.6 µM; actives 1.2% (n = 360,000); AID 652154;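 active means mean replicate inhibition at least 60% with every replicate also reaching 60%; inconclusive means only one of the two criteria is met; inactive means mean below 60% and not all replicates reaching 60%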;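 further: luciferase light reporting Pax8 driven TPO promoter activity; plate controls were median of neutral control wells for no effect and mitoxantrone controls for full effect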
# MLL AF4-AF9 inh: inhibitors of human MLL-AF4/AF9 interaction; inhibition, % at 10 µM; AlphaScreen, biotin-AF4 peptide binding to FLAG-AF9; P42568; AID 651704; actives 0.47% (n = 350,000);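 active means every replicate reaching a set inhibition limit, whatever the replicate mean, cut at about 25% in these data; inconclusive means mean inhibition reaches that limit but some replicates miss it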;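 further: 0% = plate neutral control median and 100% = total signal loss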
# Target sequence (P42568 whole entry, looked up): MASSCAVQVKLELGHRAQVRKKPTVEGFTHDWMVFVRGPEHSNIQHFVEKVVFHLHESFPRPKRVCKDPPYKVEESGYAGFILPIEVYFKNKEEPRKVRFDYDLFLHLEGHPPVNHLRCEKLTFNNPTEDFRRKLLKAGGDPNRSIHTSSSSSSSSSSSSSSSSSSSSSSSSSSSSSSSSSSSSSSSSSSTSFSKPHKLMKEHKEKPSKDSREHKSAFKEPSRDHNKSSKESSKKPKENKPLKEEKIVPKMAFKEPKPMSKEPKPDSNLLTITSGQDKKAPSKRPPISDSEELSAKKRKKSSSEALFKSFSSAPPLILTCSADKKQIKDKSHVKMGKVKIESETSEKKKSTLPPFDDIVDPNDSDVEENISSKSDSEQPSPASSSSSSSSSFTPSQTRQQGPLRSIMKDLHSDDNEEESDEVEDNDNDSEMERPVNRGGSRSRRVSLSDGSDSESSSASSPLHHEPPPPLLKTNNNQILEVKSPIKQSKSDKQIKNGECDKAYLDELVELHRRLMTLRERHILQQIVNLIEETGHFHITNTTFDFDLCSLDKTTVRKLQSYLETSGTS
# Glyco luc inh: blocks N-linked glycosylation in D54 reporter cells | D54 ERlucT glycosylation luciferase reporter, 24 h; percent of 100 nM tunicamycin response | reporter increase, % at 12.5 µM | actives 0.23% (n = 360,000);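 active means mean luciferase reporter signal, scaled so untreated is 0 and the glycosylation-blocking control 100, at or above a set limit in every replicate; inconclusive means mean reaches the limit but not every replicate does; inactive means mean below the limit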;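 further: luciferase carries N-glycosylation sites so blocking glycosylation raises the light; 0% = median of neutral control wells and 100% = median of 100 nM tunicamycin wells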
# Env fusion inh: blocks HIV Env-driven cell-cell fusion; HeLa-JRFL Env/CEM21 cell fusion, luciferase; inhibition, % at 12.3 µM; actives 1.1% (n = 360,000);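 active means mean replicate inhibition score of at least 50 and every replicate individually at or above 50; inconclusive means only one of the two criteria met; inactive means mean below 50 and not all replicates reaching 50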;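 further: 0% = plate neutral controls and 100% = maraviroc near 300 nM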
# FN deposition inh: fibronectin deposition inhibition; actives 0.086% (n = 350,000); inhibition, % at 12.6 µM; AH1F fibroblasts, Alexa488-fibronectin deposition fluorescence, overnight;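 active means mean inhibition across replicates of 30% or more, regardless of how many single replicates reach that level; inconclusive means mean under 30% yet at least half of replicates reach 30%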;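 further: positive control wells lacked labelled fibronectin entirely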
#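 Schedule: 1 h cell adhesion before compound, then overnight fibronectin incubation; test system: AH1F fibroblast monolayer depositing Alexa488-labelled fibronectin into matrix; quantity: 10000 AH1F cells per well; probe or stimulus: fluorescent fibronectin at 24 nM final; signal: fluorescence, ex 485 nm, em 525 nm; evaluation: percent inhibition as loss of matrix-bound fibronectin fluorescence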
# EWS-Fli inh: blocks EWS/Fli oncoprotein-driven transcription; inhibition, % at 12.6 µM; A673 NR0B1-luciferase reporter, viability-normalised; actives 0.67% (n = 350,000);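 active means mean inhibition of at least 50% after viability correction, with every replicate also passing that limit; inconclusive means mean reaches 50% but only one of two replicates passes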;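 further: firefly luciferase signal divided by Alamar Blue viability fluorescence both relative to DMSO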
# An asterisk follows results filed as active; i = inactive; ? = inconclusive; . = no result shown; ! = repeats disagree; [ ] = dose if it differs, or a comment.
SMILES,PAX8 reporter,MLL AF4-AF9 inh,Glyco luc inh,Env fusion inh,FN deposition inh,EWS-Fli inh
Cc1ccc2c(C)c3ccc4ccccc4c3c[n+]2c1,31,1,37*,2,-3,-43
COC(=O)[C@@H]1[C@@H](CO)[C@@H]2Cn3c(ccc(-c4ccccc4F)c3=O)[C@H]1N2Cc1ccncc1,-8,2,.,.,.,-1
CC[C@H](C)[C@@H]1NC(=O)CNC(=O)c2csc(n2)[C@H](C(C)(C)O)OC(=O)C(C)(C)[C@H](CCCC(C)(Cl)Cl)OC(=O)c2csc1n2,102*,1,-19,.,48*,2
Cc1cc(C)nc(N2Cc3ccccc3C2=N)n1,-12,-2,37*,-60,12,-6
COC(=O)[C@H]1[C@H](CO)[C@H]2Cn3c(ccc(-c4cccc(OC)c4)c3=O)[C@@H]1N2C(=O)c1cnccn1,-9,0,.,.,.,-2
Cc1ccc(OC(=O)N(C)C[C@H]2OCc3ccccc3-c3c(n(C)c4ccccc34)C(=O)N([C@H](C)CO)C[C@H]2C)cc1,52,3,.,.,-5,.
Cc1cccc(NC(=O)CSc2nnc([C@@H](N)Cc3c[nH]c4ccccc34)o2)c1C,.,.,0,55*,-3,.
CCOC(=O)[C@]12Cc3cc(Cl)ccc3[C@H]1N(C1CCCCC1)C(=O)c1cc(OC)ccc12,105*,-8,.,?,21,68*
O=C(Cc1ccncc1)N1CCCCN2[C@H](C1)[C@@H](c1ccc(C#CC3(O)CCCC3)cc1)[C@@H]2CO,6,-4,.,.,.,.
Cc1cccc(N2C(=O)NC(=O)/C(=C\c3cccn3-c3ccc(Cl)cc3)C2=O)c1,.,.,11,.,.,.
COC(=O)[C@H]1[C@H](CO)[C@H]2Cn3c(ccc(-c4ccccc4)c3=O)[C@@H]1N2CC1CCCCC1,2,2,.,.,.,14
CC1CCOC(=O)C=CC=CC(=O)OC2CC3OC4C5OC5(C)C(O)CC4(COC(=O)C1O)C2(C)C31CO1 (stereo unspecified),104*,-4,-18,59*,6,22
Cc1ccc(S(=O)(=O)CC(C)(O)C(=O)Nc2cccc(C(F)(F)F)c2)cc1 (stereo unspecified),.,.,1,68*,.,.
CCCCCCn1c(=O)c(C(=O)Nc2ncccc2C)c(O)c2ccccc21,13,2,1,83*,-8,4
CS(=O)(=O)c1ccc(C2=C(CNC(=O)c3ccc([N+](=O)[O-])cc3)[C@H]3CC[C@@H](C2)N3Cc2ccccc2)cc1,9,10,-2,-17,2,6
COC(=O)C1=C(c2ccc(F)cc2OCc2ccccc2)C[C@@H]2CC[C@H]1N2C(=O)NC1Cc2ccccc2C1,89*,-2,-8,57*,5,10
CCCN1[C@@H]2c3cccc(=O)n3C[C@H]1[C@H](CO)[C@H]2C(=O)N(C)C,.,0,.,-9[16.7 µM],.,0
C=C1C(=O)O[C@H]2[C@H]1[C@H](OC(=O)CC(=O)O[C@@H]1C[C@@H](C)[C@@H]3C=CC(=O)[C@@]3(C)[C@H]3OC(=O)C(=C)[C@H]13)C[C@@H](C)[C@H]1C=CC(=O)[C@]12C,68*,-11,5,-52,-12,4
CNC(=S)N(C)CCc1cc2c(c(OC)c1C=C1C(=O)NC(=O)NC1=O)OCO2,0,65*,1,-13,4,6
COC(=O)C1=C(c2ccc(F)cc2OCc2ccccc2)C[C@@H]2CC[C@H]1N2C(=O)NCc1ccc(C)cc1,102*,2,-9,30,-15,2
Cc1cccc(N2C(=O)NC(=O)/C(=C\C=C\c3ccco3)C2=O)c1,8,-14,42*,i,-4,67*
CCOC(=O)[C@]12Cc3ccc(C)cc3[C@H]1N(C1CCCCC1)C(=O)c1cc(OC)ccc12,101*,-5,.,-15,29,?
COCCNC(=O)N1[C@H]2CC[C@@H]1C(C(=O)OC)=C(c1ccc(-c3ccccc3)c(F)c1)C2,7,0,-5,57*,8,6
C#CCOc1cc(C2C3=C(COC3=O)Nc3cc4c(cc32)OCO4)ccc1OC (stereo unspecified),?,0,16,-348,-9,63*
CC(C)(C)n1nnnc1C(CCc1ccccc1)N1CCC(n2c(=O)[nH]c3ccccc32)CC1 (stereo unspecified),16,2,-2,.,7,20
SMILES,PAX8 reporter,MLL AF4-AF9 inh,Glyco luc inh,Env fusion inh,FN deposition inh,EWS-Fli inh
CN(C)CC#Cc1ccc([C@@H]2[C@H]3CN(C(=O)Cc4ccccn4)CCCCN3[C@H]2CO)cc1,8,3,.,.,-3,0
O=C(O)[C@@H]1[C@@H](CO)[C@@H]2Cn3c(ccc(C4=CCCC4)c3=O)[C@H]1N2C(=O)Cc1ccccn1,.,1,.,.,.,1
CCSc1nnc([C@@H](N)Cc2c[nH]c3ccccc23)o1,2,.,2,-28,.,.
Cc1ccc(N2Cc3ccccc3C2=N)cc1[N+](=O)[O-],2,3,1,1,2,-3
CCOC(=O)[C@]12Cc3c(cc(OC)c(OC)c3OC)[C@H]1N(C1CCCCC1)C(=O)c1ccccc12,89*,1,.,4,.,48
CC=Cc1ccc2n(c1=O)C[C@@H]1[C@@H](CO)[C@H](C(=O)OC)[C@H]2N1S(=O)(=O)c1cccc(C)c1 (mixture of isomers),.,2,.,61*[16.7 µM],.,-6
C=C1C(C)C2C(Cc3ccccc3)NC(=O)C23C(OC(C)=O)C=CC(C)(O)CC(C)CC=CC3C1O (stereo unspecified),?,-3,2,-107,45*,-11
CCCCn1c(=O)c(C(=O)Nc2ccccc2S(N)(=O)=O)c(O)c2ccccc21,.,.,1,-32,.,.
CCCN1[C@@H]2Cn3c(ccc(-c4ccc(OC)cc4)c3=O)[C@H]1[C@@H](C(=O)OC)[C@@H]2CO,-9,-1,.,.,.,-6
CNc1ccc2oc(C[C@H]3O[C@@]4(CC[C@H]3C)O[C@H]([C@H](C)C(=O)c3ccc[nH]3)[C@H](C)C[C@H]4C)nc2c1C(=O)O,81*,-3,-15,90*,0,43
CSCCC(c1nnnn1Cc1ccccc1)N1CCC(n2c(=O)[nH]c3ccccc32)CC1 (stereo unspecified),97*,4,0,46,3,36
Nc1ccc(CC(N)c2csc(Nc3ncccn3)n2)cc1 (stereo unspecified),2,14,-1,-18,5,-41
CC1=CC2OC3CC4OC(=O)C=CC=CC(=O)OCCC(C)C(O)C(=O)OCC2(CC1)C4(C)C31CO1 (stereo unspecified),102*,-1,-19,?,-1,19
COC(=O)[C@H]1[C@H](CO)[C@H]2Cn3c(ccc(-c4ccc(F)cc4)c3=O)[C@@H]1N2Cc1ccccc1,-2,1,.,.,.,-7
C=Cc1cc(OC)c2c(c1)c(=O)oc1c2cc(OC)c2c(O)ccc(C3OC(C)C(O)C(C)(O)C3O)c21 (stereo unspecified),89*,-4,-3,47,-11,28

# High-throughput results deposited in PubChem by Broad Institute.
